Assay outcomes deposited in PubChem by Johns Hopkins Ion Channel Center.
Most compounds without a hit are left out; they make up all but 3.8% or so of the library.
KCNQ1 pot – potentiates or activates the human KCNQ1 potassium channel; P51787; CHO-K1 KCNQ1, thallium flux FluxOR fluorescence; hits give high values; B-score at 10 µM; 310,000 compounds, 0.35% hits; AID 2648;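 active = fluorescence ratio B-score, a plate-corrected score, at least three library SD, with initial intensity B-score within 5 SD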
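Schedule – 37 °C overnight plating, 90-min dark dye load, 20-min compound pretreatment · System – stable KCNQ1 CHO-K1 line · Probe or stimulus – thallium- and potassium-containing depolarizing buffer · Measured by – kinetic FluxOR fluorescence, 10 s baseline plus 110 s post-stimulus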
Kir21 block – inhibitors of mouse Kir2.1 inward-rectifier potassium channel; P35561; HEK293-Kir2.1, FluxOR thallium flux fluorescence; hits give low values; B-score at 10 µM; 310,000 compounds, 0.85% hits;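 active = fluorescence ratio B-score at or below minus 3 SD of library scores, with starting-brightness B-score within 2 SD, cut at about -4.2 in these data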;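 also: channel flux triggered by added potassium and thallium sulfate stimulus; B-score of peak minus minimum fluorescence over baseline after thallium stimulus; more negative B-score means stronger Kir2.1 block with less thallium influx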
hERG protect – shields human hERG channel from block by proarrhythmic agents. Q12809. CHO-hERG, FluxOR thallium flux, dofetilide IC70 present. activation (rescue from dofetilide block), less the hit threshold, % at 10 µM. 310,000 compounds, 0.51% hits. AID 1511;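 active = activation above the mean of controls blocked by dofetilide plus 5 SD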;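 also: thallium influx through hERG after potassium depolarization seen as dye fluorescence rise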
Target sequence (Q12809 whole entry, looked up): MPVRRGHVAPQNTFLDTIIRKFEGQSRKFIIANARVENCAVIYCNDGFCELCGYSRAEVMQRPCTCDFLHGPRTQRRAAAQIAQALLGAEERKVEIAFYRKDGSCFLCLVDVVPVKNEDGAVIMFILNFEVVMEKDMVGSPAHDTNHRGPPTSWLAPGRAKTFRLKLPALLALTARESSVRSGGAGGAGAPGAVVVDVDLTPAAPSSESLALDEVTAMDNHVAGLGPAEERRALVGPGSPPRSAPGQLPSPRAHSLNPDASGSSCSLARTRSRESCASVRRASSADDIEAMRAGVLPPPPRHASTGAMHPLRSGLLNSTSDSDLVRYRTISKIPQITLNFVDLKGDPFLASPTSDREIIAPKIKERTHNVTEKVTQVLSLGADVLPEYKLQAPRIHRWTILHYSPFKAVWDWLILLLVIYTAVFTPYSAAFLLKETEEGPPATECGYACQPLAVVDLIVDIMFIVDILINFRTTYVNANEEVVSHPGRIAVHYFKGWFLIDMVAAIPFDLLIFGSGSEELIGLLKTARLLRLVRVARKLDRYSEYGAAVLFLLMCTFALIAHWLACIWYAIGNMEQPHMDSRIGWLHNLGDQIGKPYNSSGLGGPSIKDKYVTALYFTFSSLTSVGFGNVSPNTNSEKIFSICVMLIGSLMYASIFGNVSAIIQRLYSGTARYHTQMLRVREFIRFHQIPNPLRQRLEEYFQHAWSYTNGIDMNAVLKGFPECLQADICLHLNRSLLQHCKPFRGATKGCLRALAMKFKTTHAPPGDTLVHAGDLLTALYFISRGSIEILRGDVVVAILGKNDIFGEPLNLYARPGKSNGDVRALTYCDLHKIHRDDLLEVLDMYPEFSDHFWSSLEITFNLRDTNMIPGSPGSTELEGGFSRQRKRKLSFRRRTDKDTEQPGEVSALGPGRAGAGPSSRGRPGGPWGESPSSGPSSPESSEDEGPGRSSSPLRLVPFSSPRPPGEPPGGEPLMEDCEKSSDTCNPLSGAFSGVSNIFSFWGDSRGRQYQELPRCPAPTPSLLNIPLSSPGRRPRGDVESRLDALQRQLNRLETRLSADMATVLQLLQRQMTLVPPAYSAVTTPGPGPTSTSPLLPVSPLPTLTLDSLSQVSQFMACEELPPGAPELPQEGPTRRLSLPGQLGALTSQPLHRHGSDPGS
KCNK3 inh – human KCNK3 channel inhibition, primary screen. O14649. CHO-KCNK3 thallium flux, FluxOR fluorescence; hits give low values. B-score at 10 µM. 340,000 compounds, 0.84% hits. AID 602410;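 active = B-score under library mean minus 4 SD, starting fluorescence ratio at most library mean plus 5 SD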;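 also: more negative B-score means stronger inhibition of thallium flux through KCNK3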
KCNK9 block – inhibitors of human KCNK9 two-pore domain potassium channel; HEK293 KCNK9, FluxOR thallium flux fluorescence; hits give low values; B-score at 10 µM; 310,000 compounds, 1.2% hits;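 active = ratio B-score over 3 SD below the library mean, with starting fluorescence within 5 SD of its mean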;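 also: negative B-score means less thallium flux so channel inhibition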
KCNQ1 inh – human KCNQ1 channel inhibition. P51787. CHO-K1 KCNQ1, FluxOR thallium flux fluorescence; hits give high values. B-score at 10 µM. 310,000 compounds, 1.3% hits;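 active = compounds whose thallium flux B-score, printed positive for inhibition, exceeds three library SD while starting fluorescence stays within three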;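 also: channel opened by potassium depolarization with thallium stimulus after 20 min compound exposure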
KCNK3 confirm – confirmation of human KCNK3 two-pore domain potassium channel inhibitors; 2,400 compounds, 99% hits; ratio percent of control, % at 10 µM; CHO-KCNK3 thallium flux, FluxOR fluorescence; 0% buffer, 100% carvedilol maximal block; shares compounds with KCNK3 inh;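 active = ratio percent of control, averaged over triplicates, above buffer control mean plus 5 SD, cut at about 64% in these data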;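 also: ratio is the fluorescence rise from min to max over baseline after thallium stimulus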
KCNK3 uninduced – activity in cells without induced KCNK3 expression. shares compounds with KCNK3 inh. non-induced KCNK3 parental cells, FluxOR thallium flux; hits give low values. thallium flux ratio (lower = more inhibition) at 10 µM. 2,400 compounds, 40% hits;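 active = thallium flux ratio, averaged over three wells, more than 5 SD below the buffer control mean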;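 also: host cells are CHO cells without KCNK3 induction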
A number is an active result; n = inactive; x = no result given.

SMILES	KCNQ1 pot	Kir21 block	hERG protect	KCNK3 inh	KCNK9 block	KCNQ1 inh	KCNK3 confirm	KCNK3 uninduced
Nc1cc(=O)[nH]c(SCC(=O)N2CCN(S(=O)(=O)c3ccc4ccccc4c3)CC2)n1	n	n	n	n	n	n	x	x
COc1ccccc1CNC(=O)c1sccc1-c1ccccc1	n	-6.56	n	-9.98	n	n	103.3	n
Cc1ccc(CN(C)c2nc(-c3cccnc3)nc3ccccc23)o1	n	n	n	n	n	n	x	x
Cc1ccc(-c2csc3ncnc(N4CCN(c5ccccc5O)CC4)c23)cc1	n	n	n	n	n	n	x	x
Nc1ccccc1C(=O)NC(=O)Nc1ccc(Oc2ncc(Br)cn2)c(Cl)c1	x	x	x	n	x	x	x	x
O=C(O)CC1Sc2nnc(COc3ccc(Cl)cc3)n2N=C1c1ccccc1 (stereo not drawn)	n	n	n	n	n	n	x	x
O=C(Nc1ccc(Cl)cc1)C1CCCN(c2ncnc3c2nc2n3CCCCC2)C1 (stereo not drawn)	n	n	n	n	n	n	x	x
CN(C(=O)COC(=O)/C=C/c1ccc2ccccc2n1)c1c(N)n(Cc2ccccc2)c(=O)[nH]c1=O	x	x	x	n	x	x	x	x
CCOC(=O)c1c(NC(=O)COC(=O)C2CC2C)sc(C)c1C (stereo not drawn)	n	n	n	-10.2	-8.09	n	110.3	n
CC(C)(C)OC(=O)NCCCCCc1nnc(SCC(=O)Nc2cccc(Cl)c2)o1	n	n	n	-9.25	n	n	116.7	0.152
COc1cccc(CC2(CO)CCN(C(=O)NCCc3ccccc3)CC2)c1	n	n	n	n	n	n	x	x
O=C(Nc1ccccc1)OCCNC1CCCCC1	x	x	x	n	x	x	x	x
O=C(CN1CCC(C(=O)c2ccc3c(c2)OCCO3)CC1)NCc1ccc(F)cc1	n	n	n	n	n	n	x	x
CCOC(=O)C1NC(=O)CC1c1ccccc1 (stereo not drawn)	n	n	n	n	n	n	x	x
O=C(COc1cc2oc(=O)c3c(c2cc1Cl)CCCC3)N1C[C@H]2C[C@@H](C1)c1cccc(=O)n1C2	n	n	n	n	n	n	x	x
N#CCc1nn(Cc2ccc(F)cc2)c(=O)c2ccccc12	n	n	n	-9	n	n	94	n
COc1ccc(Nc2nnc(-c3ccc(O)cc3)c3ccccc23)cc1	n	n	n	-8.93	n	n	97.7	n
Cc1ccc(C)c(-c2cc(C(=O)Nc3cccnc3)c3ccccc3n2)c1	n	n	n	-12	-8	6	124.7	0.115
CCc1nc(SCC(=O)c2ccccc2)c2ccccc2n1	n	n	n	-9.44	n	n	87.7	n
COc1ccccc1OCCCCN1CCC(C)CC1	n	n	n	n	n	n	x	x
CCCOP(=O)(OCCC)C(Nc1ccc(C(C)C)cc1)c1ccc([N+](=O)[O-])cc1 (stereo not drawn)	n	n	n	-8.8	n	n	118	0.16
CC(C(=O)O)n1cc(C#N)c(=O)[nH]c1=O (stereo not drawn)	x	x	x	n	x	x	x	x
C=C(C)CSc1nc(N)cc(=O)[nH]1	n	n	n	-21.1	n	n	67.0	n
CC(C)N(Cc1ccccc1)C(=S)NC1CCCCC1	n	-5.42	n	-8.86	n	n	111.3	n
O=C(c1cccc2ccccc12)C1CCCN(C(=O)c2ccc(N3CCOCC3)cc2)C1 (stereo not drawn)	n	n	n	-9.3	n	n	99	n
SMILES	KCNQ1 pot	Kir21 block	hERG protect	KCNK3 inh	KCNK9 block	KCNQ1 inh	KCNK3 confirm	KCNK3 uninduced
O=C(O)c1ccccc1C(=O)Nc1ccc(Oc2cccc3ccccc23)cc1	n	n	n	n	n	n	x	x
Cc1ccc(C(=O)c2cnc3ccccc3c2-c2ccccc2)cc1	n	n	n	-9.8	n	n	118	0.13
CC(=O)C1=C(C)NC(SCc2ccc(C#N)cc2)=C(C#N)C1c1ccco1 (stereo not drawn)	x	x	x	n	x	x	x	x
CCOC(=O)c1c(CSC(=N)N)n(-c2ccccc2)c2cc(Br)c(OC(C)=O)cc12	n	-4.45	n	-10.4	n	n	129.3	0.138
CCCN1C(=S)c2ccccc2C1c1ccccc1 (stereo not drawn)	n	n	n	-10.8	n	n	120.7	0.153
O=c1cc(N2CCCCC2)c(-c2ccccc2)nn1Cc1ccc(Cl)cc1	n	n	n	n	n	n	x	x
CC(C)c1ccc(CCNC(=O)CSC(=S)N2CCCC2)cc1	n	n	n	n	n	n	x	x
CCOC(=O)CSc1nc2c(c(-c3ccc(C)o3)c1C#N)CCCC2	n	n	n	-9.3	n	n	98	n
Cc1c(N=C(N)/N=C(\N)Nc2ccccc2)c(=O)n(-c2ccccc2)n1C	n	n	n	n	n	n	x	x
CN(Cc1cccc2cnccc12)C(=O)c1cc(COc2ccc(F)cc2F)on1	n	n	n	n	n	n	x	x
COc1cc2ccccc2cc1C(=O)Nc1nccs1	n	n	n	-9.61	n	n	94.0	n
Cc1cc(N/N=C/c2ccc3c(c2)OCO3)nc2ccccc12	n	n	n	-11	n	n	113	n
Cc1cc(/C=N/n2cnnc2)c(C)n1-c1ccc(Cl)cc1	n	n	n	n	n	n	x	x
CC(=O)OCC(=O)[C@@]12OC(C)(C)O[C@@H]1C[C@H]1[C@@H]3C[C@H](F)C4=CC(=O)C=C[C@]4(C)[C@@]3(F)[C@@H](O)C[C@@]12C	n	n	n	x	n	n	x	x
CC(=O)NC(CC(=O)Nc1nc(-c2ccc(N(C)S(C)(=O)=O)cc2)cs1)c1ccccc1 (stereo not drawn)	n	n	n	-10	n	n	59	n
N#Cc1cnc(NCc2ccc(Cl)cc2Cl)nc1	n	n	n	-11.7	n	n	107.7	n
CCOC(=O)c1c(C)[nH]c(C2=NNC(=Nc3cccc(Cl)c3)SC2)c1C	n	n	n	x	n	n	x	x
CCOC(=O)c1cnc2ccc(OCC)cc2c1NCc1ccccc1OC	n	n	n	n	n	n	x	x
COc1ccccc1C(CNC(=O)c1cccc(S(=O)(=O)Nc2ccc(F)cc2)c1)N1CCCC1 (stereo not drawn)	x	x	x	n	x	x	x	x
CCOC(=O)c1ccccc1NC(=O)c1c(O)c2ccccc2n(CC)c1=O	n	n	n	-9.52	n	n	111.7	n
